# What was measured:
# Homo sapiens = species: Homo sapiens; experiment: Selectivity ratio of Ki for full length recombinant GST-tagged VPS34 expressed in baculovirus expression system using PI/PS as substrate incubated for 60 mins in presence of ATP at Km concentration by luminescence assay to Ki for full length recombinant FLAG-tagged human ATM assessed as decrease in p53 S15 phosphorylation using full length myc-tagged p53 as substrate incubated for 30 mins in presence of ATP by ELISA
# Summary of the method: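 ADP-Glo luminescence read-out. ATM reaction: 0.75 nM enzyme, 25 nM myc-p53, 10 μM ATP, 30 min at 20 °C, p53 S15 phosphorylation by ELISA. Ki values are means of at least two experiments.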
# [1] = biological target: T1, Serine-protein kinase ATM (Homo sapiens, UniProt Q13315); experiment: Inhibition of full length recombinant FLAG-tagged human ATM assessed as decrease in p53 S15 phosphorylation using full length myc-tagged p53 as substrate incubated for 30 mins in presence of ATP by ELISA
# Summary of the method: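 Buffer was 25 mM HEPES pH 7.5 with MgCl₂, MnCl₂, Brij-35, glycerol, BSA and DTT (0.1% DMSO); reaction ran 30 min at 20 °C and was stopped with 70 mM EDTA. Product captured on anti-myc-coated plates and detected with anti-p53 pS15, HRP secondary and TMB, absorbance at 450 nm.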
# [2] = Kinetic solubility of the compound in pH 7.4 PBS buffer incubated for 2 hrs using orbital shaker by LC-UV mass spectrometry; format: physicochemical; conditions: read-out: Kinetic_solubility
# Summary of the method: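 Shaken on an orbital shaker for 2 h at room temperature, then filtered. Filtrate analysed by LC-UV with MS confirmation, calibrated against 200 μM and 10 μM DMSO dilutions.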
# [3] = biological target: Phosphatidylinositol 3-kinase catalytic subunit type 3 (Homo sapiens, UniProt Q8NEB9); experiment: Inhibition of full length recombinant GST-tagged human VPS34 expressed in baculovirus expression system using PI/PS as substrate incubated for 60 mins in presence of ATP at Km concentration by luminescence assay
# [4] = biological target: T1, Serine-protein kinase ATM; experiment: Inhibition of ATM in human U2OS cells assessed as reduction in etoposide-stimulated KAP1 phosphorylation incubated for 60 mins by immunoreactivity assay; format: cell-based
# Summary of the method: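 U2OS cells plated overnight at 6k cells/well (37 °C, 5% CO₂), then treated with compound titrations (0.3% DMSO) plus 100 μM etoposide for 60 min. Cells fixed in cold methanol and stained for phospho-KAP1 and total KAP1 using IRDye secondaries on a LI-COR Odyssey. IC50 is the mean of at least two experiments.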
# [5] = Intrinsic clearance in C57Bl/6 mouse pooled liver microsomes at 1 uM measured up to 40 mins in presence of NADPH by LC-MS/MS analysis; format: ADME, Microsome; conditions: read-out: CLH
# Summary of the method: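 Reaction started with 1 mM NADPH. Sampled at 0, 5, 10, 20 and 40 min, quenched in acetonitrile with internal standard, and analysed by LC–MS/MS.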
# [6] = Apparent permeability across apical to basolateral side in MDCK-MDR1 cells after 1 hr by LC-MS/MS analysis; format: ADME, cell-based, Canis lupus familiaris; conditions: dog
# Summary of the method: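 MDCKII-MDR1 and wild-type cells seeded at 2 × 10⁵ cells/well on Transwells and cultured 3 days. Test compound at 10 μM in HBSS with 25 mM HEPES, pH 7.4, added apical or basolateral in duplicate. Lucifer yellow used as integrity check; wells above 100 nm/s rejected. Sampled after 1 h at 37 °C and quantified by LC–MS/MS. Papp taken from the apical-to-basal direction.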
# [7] = Effective efflux ratio of apparent permeability across basolateral to apical over apical to basolateral side in MDCK-MDR1 cells assessed as efflux ratio after 1 hr by LC-MS/MS analysis; format: ADME, cell-based, Canis lupus familiaris; conditions: dog, mdck-mdr1, 1 h
# Summary of the method: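 MDCKII MDR1 and wild-type cells seeded at 2 × 10⁵ cells/well in Transwells, cultured 3 days. Test compounds 10 μM in HBSS with 25 mM HEPES pH 7.4, dosed apical or basolateral in duplicate, 1 h at 37 °C. Lucifer yellow monolayer check, wells above 100 nm/s rejected. LC–MS/MS read-out. ER = Papp B>A/A>B. EER = MDR1 ER over wild-type ER.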
# T1 sequence (Q13315 whole entry): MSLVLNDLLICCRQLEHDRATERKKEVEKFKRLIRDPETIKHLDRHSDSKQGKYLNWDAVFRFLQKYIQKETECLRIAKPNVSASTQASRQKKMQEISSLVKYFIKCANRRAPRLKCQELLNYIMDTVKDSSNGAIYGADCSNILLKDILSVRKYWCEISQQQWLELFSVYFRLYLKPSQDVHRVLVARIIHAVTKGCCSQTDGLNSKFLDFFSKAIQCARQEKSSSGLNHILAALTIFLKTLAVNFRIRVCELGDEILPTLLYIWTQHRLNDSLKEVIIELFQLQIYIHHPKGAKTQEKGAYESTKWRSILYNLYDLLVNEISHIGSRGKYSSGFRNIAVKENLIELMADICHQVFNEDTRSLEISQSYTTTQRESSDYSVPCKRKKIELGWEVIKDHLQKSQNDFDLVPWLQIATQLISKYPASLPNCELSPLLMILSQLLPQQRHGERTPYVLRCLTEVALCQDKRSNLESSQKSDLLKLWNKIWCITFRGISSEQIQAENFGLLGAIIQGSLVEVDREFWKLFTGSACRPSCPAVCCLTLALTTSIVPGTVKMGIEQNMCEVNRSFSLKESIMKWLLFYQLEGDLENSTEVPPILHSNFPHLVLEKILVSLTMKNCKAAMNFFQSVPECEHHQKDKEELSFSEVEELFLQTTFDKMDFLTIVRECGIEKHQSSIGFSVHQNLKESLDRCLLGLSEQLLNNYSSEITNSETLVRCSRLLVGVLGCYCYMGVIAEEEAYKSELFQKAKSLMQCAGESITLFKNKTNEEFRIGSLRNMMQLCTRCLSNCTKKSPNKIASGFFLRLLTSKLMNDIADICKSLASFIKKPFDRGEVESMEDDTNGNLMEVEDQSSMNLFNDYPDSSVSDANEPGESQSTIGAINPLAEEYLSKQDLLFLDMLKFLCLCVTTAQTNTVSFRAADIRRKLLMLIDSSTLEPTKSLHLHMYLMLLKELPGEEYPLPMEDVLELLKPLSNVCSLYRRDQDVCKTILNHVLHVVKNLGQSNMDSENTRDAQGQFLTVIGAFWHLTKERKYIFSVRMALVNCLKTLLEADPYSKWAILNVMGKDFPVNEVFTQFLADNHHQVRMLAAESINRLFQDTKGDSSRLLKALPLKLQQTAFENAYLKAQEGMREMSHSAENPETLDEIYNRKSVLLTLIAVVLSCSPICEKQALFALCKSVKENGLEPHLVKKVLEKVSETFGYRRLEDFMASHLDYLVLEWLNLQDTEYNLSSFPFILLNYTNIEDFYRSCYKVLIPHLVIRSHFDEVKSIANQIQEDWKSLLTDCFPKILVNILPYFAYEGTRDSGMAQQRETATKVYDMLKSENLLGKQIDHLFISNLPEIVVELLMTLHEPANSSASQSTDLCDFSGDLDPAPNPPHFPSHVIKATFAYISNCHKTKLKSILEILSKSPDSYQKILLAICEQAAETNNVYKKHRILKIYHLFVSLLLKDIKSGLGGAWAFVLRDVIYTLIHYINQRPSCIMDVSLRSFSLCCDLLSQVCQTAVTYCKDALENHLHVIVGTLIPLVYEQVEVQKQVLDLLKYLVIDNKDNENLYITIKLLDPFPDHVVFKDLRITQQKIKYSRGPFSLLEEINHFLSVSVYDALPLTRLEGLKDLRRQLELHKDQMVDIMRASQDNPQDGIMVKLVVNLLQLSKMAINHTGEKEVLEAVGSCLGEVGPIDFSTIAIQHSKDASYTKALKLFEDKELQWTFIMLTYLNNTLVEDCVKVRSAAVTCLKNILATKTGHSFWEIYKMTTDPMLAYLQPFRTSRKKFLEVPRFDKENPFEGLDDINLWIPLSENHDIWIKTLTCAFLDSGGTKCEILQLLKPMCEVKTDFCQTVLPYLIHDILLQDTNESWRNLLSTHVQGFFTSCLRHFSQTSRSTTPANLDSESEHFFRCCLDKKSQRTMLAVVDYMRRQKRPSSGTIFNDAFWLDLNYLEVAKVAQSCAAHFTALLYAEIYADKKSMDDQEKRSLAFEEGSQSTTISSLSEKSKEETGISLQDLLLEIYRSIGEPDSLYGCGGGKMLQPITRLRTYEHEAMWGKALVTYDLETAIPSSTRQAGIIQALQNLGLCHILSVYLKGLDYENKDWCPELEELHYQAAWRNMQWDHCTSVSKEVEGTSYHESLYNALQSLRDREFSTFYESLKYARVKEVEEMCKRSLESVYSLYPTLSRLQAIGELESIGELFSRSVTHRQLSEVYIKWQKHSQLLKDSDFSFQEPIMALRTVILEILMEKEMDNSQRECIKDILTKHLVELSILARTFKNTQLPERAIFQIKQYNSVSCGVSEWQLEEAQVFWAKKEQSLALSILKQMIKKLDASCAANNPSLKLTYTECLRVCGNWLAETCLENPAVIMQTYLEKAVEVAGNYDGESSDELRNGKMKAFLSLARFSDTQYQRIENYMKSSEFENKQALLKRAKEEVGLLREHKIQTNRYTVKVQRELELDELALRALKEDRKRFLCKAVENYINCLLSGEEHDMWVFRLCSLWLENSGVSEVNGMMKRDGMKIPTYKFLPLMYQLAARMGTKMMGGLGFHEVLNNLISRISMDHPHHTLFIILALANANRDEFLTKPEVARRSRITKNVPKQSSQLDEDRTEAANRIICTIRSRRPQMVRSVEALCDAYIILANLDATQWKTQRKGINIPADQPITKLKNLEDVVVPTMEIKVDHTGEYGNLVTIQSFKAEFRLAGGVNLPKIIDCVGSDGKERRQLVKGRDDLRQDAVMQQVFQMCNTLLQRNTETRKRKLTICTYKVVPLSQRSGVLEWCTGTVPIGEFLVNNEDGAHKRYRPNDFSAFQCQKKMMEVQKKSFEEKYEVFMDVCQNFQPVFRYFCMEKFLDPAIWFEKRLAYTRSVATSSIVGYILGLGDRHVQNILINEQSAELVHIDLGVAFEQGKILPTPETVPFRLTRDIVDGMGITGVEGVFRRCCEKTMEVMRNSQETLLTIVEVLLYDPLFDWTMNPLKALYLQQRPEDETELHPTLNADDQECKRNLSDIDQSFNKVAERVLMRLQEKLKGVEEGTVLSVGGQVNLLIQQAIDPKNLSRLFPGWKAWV
# Phosphatidylinositol 3-kinase catalytic subunit type 3, sequence (Q8NEB9 whole entry): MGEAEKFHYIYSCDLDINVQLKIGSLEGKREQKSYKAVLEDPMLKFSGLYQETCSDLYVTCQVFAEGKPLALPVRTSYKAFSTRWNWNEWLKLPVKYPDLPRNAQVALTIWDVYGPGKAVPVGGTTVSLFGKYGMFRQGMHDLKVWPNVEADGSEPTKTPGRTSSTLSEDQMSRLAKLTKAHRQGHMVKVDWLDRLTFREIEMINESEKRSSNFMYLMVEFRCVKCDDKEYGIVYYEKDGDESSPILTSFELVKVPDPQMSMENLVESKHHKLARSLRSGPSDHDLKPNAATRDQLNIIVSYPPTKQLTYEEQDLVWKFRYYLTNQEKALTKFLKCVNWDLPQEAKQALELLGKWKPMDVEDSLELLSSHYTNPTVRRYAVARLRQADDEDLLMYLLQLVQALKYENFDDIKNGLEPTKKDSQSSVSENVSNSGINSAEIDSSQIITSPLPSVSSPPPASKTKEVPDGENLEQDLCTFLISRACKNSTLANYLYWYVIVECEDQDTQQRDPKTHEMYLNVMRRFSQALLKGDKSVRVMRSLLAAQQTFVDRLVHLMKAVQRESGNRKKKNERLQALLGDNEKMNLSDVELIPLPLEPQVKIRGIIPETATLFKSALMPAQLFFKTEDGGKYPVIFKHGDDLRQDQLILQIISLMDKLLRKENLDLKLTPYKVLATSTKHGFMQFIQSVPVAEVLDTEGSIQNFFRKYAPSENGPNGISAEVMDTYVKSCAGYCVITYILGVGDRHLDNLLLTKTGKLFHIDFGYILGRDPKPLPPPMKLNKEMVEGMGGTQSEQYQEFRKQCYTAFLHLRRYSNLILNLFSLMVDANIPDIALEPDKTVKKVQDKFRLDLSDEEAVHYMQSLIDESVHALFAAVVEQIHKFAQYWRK
SMILES,Ratio Ki (Homo sapiens),Ki [1],solubility kinetic at 2 h [2],Ki [3],IC50 [4],CLint scaled at 1 µM [5],Papp A→B at 1 h [6],Ratio [7]
C[C@@H]1CN(c2cc(N3CCCCC[C@@H]3Cc3ccccc3)[nH]c(=O)c2)CCO1,200,1 nM,70 µg/mL,1800 nM,1600 nM,,,
O=c1cc(N2CCOCC2)cc(N2CC[C@@H](F)[C@@H]2Cc2ccccc2)[nH]1,43,3 nM,> 71 µg/mL,110 nM,1300 nM,< 65 mL/min/kg,51.8 ×10⁻⁶ cm/s,7.2
O=c1cc(N2CCOCC2)cc(N2CCC(Cc3ccccc3)C2)[nH]1 (configuration not stated),,> 1200 nM,5 µg/mL,,> 30000 nM,,,
COc1ccc2c(c1)Cc1cccc(-c3cc(N4CCOCC4)cc(=O)[nH]3)c1S2,33,4 nM,14 µg/mL,130 nM,880 nM,,,
O=c1cc(N2CCOCC2)nc(N2C[C@@H]3C[C@@H]3[C@@H]2Cc2ccccc2)[nH]1,8,0.6 nM,< 2 µg/mL,5 nM,,,,
COc1ccc2c(c1)Cc1cccc(-c3cc(O)nc(N4CCOCC4)n3)c1S2,1,25 nM,4 µg/mL,35 nM,6700 nM,,,
O=c1cc(N2CCOCC2)cc(N2CCC(F)(F)[C@@H]2Cc2ccccc2)[nH]1,6.5,6 nM,65 µg/mL,39 nM,,< 65 mL/min/kg,75.2 ×10⁻⁶ cm/s,2.6
COc1ccc2c(c1)Cc1cccc(-c3cc(N4CCOCC4)[nH]c(=O)c3)c1S2,,> 1000 nM,,,> 30000 nM,,,
COc1ccc2c(c1)Cc1cccc(-c3cc(N4CCOCC4)cc(=O)n3C)c1S2,> 1,> 1200 nM,10 µg/mL,910 nM,> 30000 nM,,,
O=c1cc(N2CCOCC2)cc(N2C[C@@H]3C[C@@H]3[C@@H]2Cc2ccccc2)[nH]1,13,0.3 nM,52 µg/mL,4 nM,150 nM,177 mL/min/kg,81.2 ×10⁻⁶ cm/s,2.9
COc1ccc2c(c1)Cc1cccc(-c3cc(=O)cc(N4CCOCC4)[nH]3)c1S2,,110 nM,3 µg/mL,,> 30000 nM,,,
C[C@@H]1CN(c2cc(N3C[C@H]4C[C@H]4[C@@H]3Cc3ccccc3)[nH]c(=O)c2)CCO1,,,62 µg/mL,> 5000 nM,,,,
O=c1cc(N2CCOCC2)cc(N2CCC[C@@H]2Cc2ccccc2)[nH]1,1,6 nM,> 68 µg/mL,9 nM,,115 mL/min/kg,59.9 ×10⁻⁶ cm/s,4.8
Oc1cc(N2CCOCC2)nc(N2CCC[C@@H]2Cc2ccccc2)n1,16,1 nM,34 µg/mL,16 nM,500 nM,261 mL/min/kg,77.5 ×10⁻⁶ cm/s,4.5
C[C@@H]1CN(c2cc(=O)[nH]c(N3CCCCC[C@@H]3Cc3ccccc3)n2)CCO1,840,1 nM,11 µg/mL,840 nM,,,,
C[C@@H]1CN(c2cc(=O)[nH]c(N3C[C@@H]4C[C@@H]4[C@@H]3Cc3ccccc3)n2)CCO1,1700,0.9 nM,< 2 µg/mL,1500 nM,,,,
O=c1cc(N2CCOCC2)nc(N2C[C@H]3C[C@H]3[C@@H]2Cc2ccccc2)[nH]1,105,0.2 nM,54 µg/mL,21 nM,130 nM,,,
O=c1cc(N2CCOCC2)nc(N2CCCCC[C@@H]2Cc2ccccc2)[nH]1,80,0.1 nM,48 µg/mL,8 nM,200 nM,287 mL/min/kg,58.1 ×10⁻⁶ cm/s,3.1
COc1ccc2c(c1)Cc1cccc(-c3cc(N4CCOCC4)cc(OC)n3)c1S2,> 3,> 1600 nM,< 2 µg/mL,> 5000 nM,> 30000 nM,,,
CO[C@@H]1CCN(c2cc(N3CCOCC3)cc(=O)[nH]2)[C@H]1Cc1ccccc1,,23 nM,72 µg/mL,,3500 nM,< 65 mL/min/kg,31.9 ×10⁻⁶ cm/s,12
C[C@@H]1CN(c2cc(=O)[nH]c(N3C[C@H]4C[C@H]4[C@@H]3Cc3ccccc3)n2)CCO1,490,2 nM,48 µg/mL,880 nM,,,,
O=c1cc(N2CCOCC2)cc(N2CCC[C@H]2Cc2ccccc2)[nH]1,> 1,> 900 nM,> 55 µg/mL,630 nM,> 30000 nM,,,
O=c1cc(N2CCOCC2)cc(N2CCCC2Cc2ccccc2)[nH]1 (racemic),2,30 nM,> 68 µg/mL,49 nM,4000 nM,,,
COc1ccc2c(c1)Cc1cccc(-c3cc(N4CCOCC4)nc(O)n3)c1S2,21,160 nM,< 2 µg/mL,3300 nM,> 30000 nM,,,
Oc1cc(N2CCC[C@@H]2Cc2ccccc2)nc(N2CCOCC2)n1,3,87 nM,59 µg/mL,270 nM,> 30000 nM,,,
COc1ccc2c(c1)Cc1cccc(-c3nc(O)cc(N4CCOCC4)n3)c1S2,,> 1600 nM,2 µg/mL,> 5000 nM,> 30000 nM,,,

# — ChEMBL document CHEMBL4823251, “Structure-Based Exploration of Selectivity for ATM Inhibitors in Huntington's Disease” (J Med Chem, 2021)
